In article PMC3044235 (Analytical and Bioanalytical Chemistry, 2010):
Several values for one entry are separate records, joined by “and”; a condition that tells them apart may be missing. Equal values may be shown once.

Experiments:
[1] = format: in vivo, human; settings: healthy volunteers, diet rich in fruits, vegetables, tea, and wine
How it was run: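 Volunteers on a flavonoid-rich diet also took oral flavonoid/isoflavone tablets; urine was sampled 5 h post-dose. Urine was deproteinised with acetonitrile/methanol, hydrolysed with β-glucuronidase/sulfatase (H. pomatia, pH 4.66, 18 h, 37 °C), cleaned by SPE and run on reversed-phase UHPLC (0.05% TFA/acetonitrile gradient, 25 °C, UV 254 and 280 nm). Amounts came from calibration curves in blank urine; identities were confirmed by HPLC–ESI-MS–MS.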

[2] = format: in vivo, human; settings: for approximate average daily output in urine: assuming the mean 24-h urine volume is 1.4 L; for percentage excreted in urine within 24 h of the administered dose: within 24 h after ingestion of the tablets; for AUC(0-inf) / AUC(0-t) / Tmax / half-life: human, urine, po
How it was run: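 Healthy volunteers (21–48 y) took oral flavonoid/isoflavone tablets. Processing: acetonitrile/methanol precipitation, centrifugation, β-glucuronidase/sulfatase (H. pomatia) hydrolysis at pH 4.66 for 18 h at 37 °C, then SPE. Reversed-phase UHPLC used a 0.05% TFA/acetonitrile gradient, UV 254/280 nm, and blank-urine calibration. Kel came from terminal-slope regression; t1/2 = 0.693/Kel.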

[3] = human urine, oral pharmaceutical preparations, n = 6, mean±S.D.

| SMILES | mean concentration in urine [1] | approximate average daily output in urine [2] [mg] | C max, peak concentration in urine [2, 3] | percentage excreted in urine within 24 h of the administered dose [2] [%] | further results |
| --- | --- | --- | --- | --- | --- |
| Oc1cc(O)c2c(c1)OC(c1ccc(O)c(O)c1)C(O)C2 (racemic) [(±)-CA, (±)-catechin] | 5427.34 ng/mL |  |  |  |  |
| COc1ccc([C@@H]2CC(=O)c3c(O)cc(O)cc3O2)cc1O [HST, hesperetin] | detected in urine, but not quantified |  |  |  |  |
| COc1cc2c(=O)c(-c3ccc(O)cc3)coc2cc1O[C@@H]1O[C@H](CO)[C@@H](O)[C@H](O)[C@H]1O [GLY, glycitin] |  | ~1.73 | 5482.33 ± 10.78 ng/mL and 5482.3 ± 10.8 ng/mL | 30 | T max, time to reach peak concentration ([2]; human urine, oral pharmaceutical preparations, n = 6): 5 h; AUC(0–t), area under the urine concentration–time curve [2, 3]: 86628.8 ± 1769.0 µg·h/mL; AUC(0–∞), area under the urine concentration–time curve [2, 3]: 86678.1 ± 1766.7 µg·h/mL |
| Oc1cc(O)c2c(c1)O[C@H](c1ccc(O)c(O)c1)[C@H](O)C2 [(−)-EC, (−)-epicatechin] | 2724.26 ng/mL |  |  |  |  |
| O=c1c(-c2ccc(O)cc2)coc2cc(O)ccc12 [DA, daidzein] |  | ~0.14 | 228.0 ± 5.34 ng/mL | 17 | AUC(0-inf) [2]: 7730 ± 414 µg·h/mL; AUC(0-t) [2]: 7710 ± 410 µg·h/mL; Tmax [2]: 7 h; half-life [2]: 4.43 ± 0.86 h |

Further lines, with some results ahead:

| mean concentration in urine [1] | approximate average daily output in urine [2] [mg] | C max, peak concentration in urine [2, 3] | percentage excreted in urine within 24 h of the administered dose [2] [%] | SMILES | further results |
| --- | --- | --- | --- | --- | --- |
| 73.57 ng/mL |  |  |  | C[C@@H]1O[C@@H](Oc2c(-c3ccc(O)c(O)c3)oc3cc(O)cc(O)c3c2=O)[C@H](O)[C@H](O)[C@H]1O [QUR, quercitrin] |  |
|  | ~0.19 | 780.2 ± 10.39 ng/mL | 1 | C[C@@H]1O[C@@H](OC[C@H]2O[C@@H](Oc3c(-c4ccc(O)c(O)c4)oc4cc(O)cc(O)c4c3=O)[C@H](O)[C@@H](O)[C@@H]2O)[C@H](O)[C@H](O)[C@H]1O [RUT, rutin] | AUC(0-inf) [2]: 12820 ± 78.9 µg·h/mL; AUC(0-t) [2]: 12810 ± 77.3 µg·h/mL; Tmax [2]: 8 h; half-life [2]: 3.98 ± 0.53 h |
